ChEMBL document CHEMBL1131238, “Investigation of the N-substituent conformation governing potency and mu receptor subtype-selectivity in (+)-(3R, 4R)-dimethyl-4-(3-hydroxyphenyl)piperidine opioid antagonists” (J Med Chem, 1998)

Assays:
[1] = target: T1, Kappa-type opioid receptor (Cavia porcellus, UniProt P41144); assay: Inhibition of [3H]U-69593 binding to Opioid receptor kappa 1 of guinea pig membranes
[2] = target: Delta-type opioid receptor (Rattus norvegicus, UniProt P33533); assay: Inhibition of [3H]-DADLE binding to Opioid receptor delta 1 of rat brain membranes; format: cell membranes, Membrane
Delta-type opioid receptor, sequence (P33533 whole entry): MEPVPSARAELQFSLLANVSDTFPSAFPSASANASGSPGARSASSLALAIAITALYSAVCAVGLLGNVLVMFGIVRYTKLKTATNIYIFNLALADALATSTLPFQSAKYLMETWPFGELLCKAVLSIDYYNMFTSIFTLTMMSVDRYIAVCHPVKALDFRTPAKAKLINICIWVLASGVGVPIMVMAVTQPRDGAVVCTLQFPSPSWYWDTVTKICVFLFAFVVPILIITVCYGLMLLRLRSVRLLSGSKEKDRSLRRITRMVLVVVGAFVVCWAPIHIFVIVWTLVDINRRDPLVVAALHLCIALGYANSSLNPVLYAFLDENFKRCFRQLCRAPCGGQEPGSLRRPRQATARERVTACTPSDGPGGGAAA

Mu-type opioid receptor [3] = target: Mu-type opioid receptor (Rattus norvegicus, UniProt P33535); assay: Inhibition of [3H]DAMGO binding to Opioid receptor mu 1 of rat brain membranes; format: cell membranes, Membrane
Mu-type opioid receptor (Rattus norvegicus, UniProt P33535), sequence (P33535 whole entry): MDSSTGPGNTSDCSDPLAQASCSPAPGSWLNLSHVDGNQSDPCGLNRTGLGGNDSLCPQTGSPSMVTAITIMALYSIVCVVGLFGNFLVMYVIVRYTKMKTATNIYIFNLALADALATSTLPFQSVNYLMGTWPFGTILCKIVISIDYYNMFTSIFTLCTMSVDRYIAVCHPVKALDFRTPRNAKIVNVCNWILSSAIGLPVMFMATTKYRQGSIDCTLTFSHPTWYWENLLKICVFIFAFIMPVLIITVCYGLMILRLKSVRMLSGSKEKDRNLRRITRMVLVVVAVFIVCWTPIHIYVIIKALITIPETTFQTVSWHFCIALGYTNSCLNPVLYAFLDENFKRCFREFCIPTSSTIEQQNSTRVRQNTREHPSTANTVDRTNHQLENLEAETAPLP

Mu-type opioid receptor [4] = target: Mu-type opioid receptor (Cavia porcellus, UniProt P97266); assay: The compound was tested for antagonist activity by selective inhibition of [35S]GTP-gamma-S, binding to Opioid receptor mu 1 in Guinea pig caudate stimulated by DAMGO[mu]; format: functional
Mu-type opioid receptor (Cavia porcellus, UniProt P97266), sequence (P97266 whole entry): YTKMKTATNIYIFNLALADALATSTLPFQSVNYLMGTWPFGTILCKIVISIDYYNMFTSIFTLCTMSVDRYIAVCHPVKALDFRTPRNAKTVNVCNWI
How it was run: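 Guinea pig caudate putamen membranes (10 μg/tube) in 50 mM Tris-HCl pH 7.7, 0.1% BSA. Final: 100 mM NaCl, 5 mM MgCl2, 1 mM EDTA, 1 mM DTT, 100 μM GDP, 0.05–0.1 nM [35S]GTP-γ-S, agonist 500 nM or 10 μM, ≥10 antagonist concentrations; 4 h, filtration.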

[5] = target: T1, Kappa-type opioid receptor; assay: The compound was tested for antagonist activity by selective inhibition of [35S]GTP-gamma-S, binding in Guinea pig caudate stimulated by U69,593 to Opioid receptor kappa 1; format: functional

T1 sequence (P41144 whole entry): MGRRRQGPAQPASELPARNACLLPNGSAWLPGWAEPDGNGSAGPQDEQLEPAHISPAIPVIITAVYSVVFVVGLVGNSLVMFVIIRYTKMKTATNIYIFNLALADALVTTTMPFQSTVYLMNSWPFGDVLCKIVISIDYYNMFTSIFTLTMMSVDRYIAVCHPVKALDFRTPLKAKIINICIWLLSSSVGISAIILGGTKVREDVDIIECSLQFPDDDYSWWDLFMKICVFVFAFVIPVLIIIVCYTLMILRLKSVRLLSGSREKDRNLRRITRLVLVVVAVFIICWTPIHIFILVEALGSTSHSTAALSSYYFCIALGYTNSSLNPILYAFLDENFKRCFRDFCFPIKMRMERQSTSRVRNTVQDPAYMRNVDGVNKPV

Question: What does the source list for `C[C@H]1CN(C[C@@H]2C[C@H]2c2ccccc2)CC[C@@]1(C)c1cccc(O)c1`?
Answer: Ki [1]: 81.8 nM; Ki [2]: 709 nM; Ki (Mu-type opioid receptor [3]): 1.75 nM

Question: For `C[C@H]1CN(C2CCCC2)CC[C@@]1(C)c1cccc(O)c1`, which Ki [1] is on record?
Answer: 199 nM

Question: What about the Ki [2] of the same compound?
Answer: > 7300 nM

Question: What about the Ki (Mu-type opioid receptor [3]) of the same compound?
Answer: 444 nM

Question: Which Ki (Mu-type opioid receptor [4]) does the source give for `C[C@H]1CN(CC[C@H](O)C2CCCCC2)CC[C@@]1(C)c1cccc(O)c1` here?
Answer: 0.021 nM

Question: And the Ki [1]?
Answer: 28 nM

Question: What about the Ki [2] of the same compound?
Answer: 198 nM

Question: What about the Ki [5] of the same compound?
Answer: 0.33 nM

Question: What about the Ki (Mu-type opioid receptor [3]) of the same compound?
Answer: 0.32 nM

Question: `C[C@H]1CN(Cc2cc3ccccc3s2)CC[C@@]1(C)c1cccc(O)c1` was tested. Which Ki [1] did it give?
Answer: > 690 nM

Question: What about the Ki [2] of the same compound?
Answer: 1580 nM

Question: And the Ki (Mu-type opioid receptor [3])?
Answer: 21.2 nM

Question: What does the source list for `C[C@H]1CN(C2CCCC(O)(c3ccccc3)C2)CC[C@@]1(C)c1cccc(O)c1` (stereo partly drawn)?
Answer: Ki [1]: 674 nM; Ki [2]: > 7300 nM; Ki (Mu-type opioid receptor [3]): 203 nM

Question: Which Ki (Mu-type opioid receptor [4]) does the source give for `C[C@H]1CN(C/C=C/c2ccccc2Cl)CC[C@@]1(C)c1cccc(O)c1` here?
Answer: 0.026 nM

Question: What about the Ki [1] of the same compound?
Answer: 35.8 nM

Question: And the Ki [2]?
Answer: 168 nM

Question: What about the Ki [5] of the same compound?
Answer: 0.567 nM

Question: What about the Ki (Mu-type opioid receptor [3]) of the same compound?
Answer: 1.12 nM

Question: How did the Ki (Mu-type opioid receptor [4]) turn out when `C[C@H]1CN(C/C=C/c2ccccc2)CC[C@@]1(C)c1cccc(O)c1` was run?
Answer: 0.039 nM

Question: And the Ki [1]?
Answer: 122 nM

Question: What about the Ki [2] of the same compound?
Answer: 322 nM

Question: What about the Ki [5] of the same compound?
Answer: 1.04 nM

Question: What about the Ki (Mu-type opioid receptor [3]) of the same compound?
Answer: 0.74 nM

Question: With `Cc1ccccc1/C=C/CN1CC[C@@](C)(c2cccc(O)c2)[C@@H](C)C1` as the compound, how does the Ki (Mu-type opioid receptor [4]) read?
Answer: 0.013 nM

Question: What about the Ki [1] of the same compound?
Answer: 38.9 nM

Question: What about the Ki [2] of the same compound?
Answer: 142 nM

Question: What about the Ki [5] of the same compound?
Answer: 0.17 nM

Question: What about the Ki (Mu-type opioid receptor [3]) of the same compound?
Answer: 0.86 nM

Question: Which results are given for `C[C@H]1CN(C2CCCC(O)C2)CC[C@@]1(C)c1cccc(O)c1` (stereo partly drawn)?
Answer: Ki [1]: 1150 nM; Ki [2]: > 7300 nM

Question: How did the Ki [1] turn out when `C[C@H]1CN(Cc2cc3ccccc3o2)CC[C@@]1(C)c1cccc(O)c1` was run?
Answer: > 690 nM

Question: What about the Ki [2] of the same compound?
Answer: 1450 nM

Question: And the Ki (Mu-type opioid receptor [3])?
Answer: 22.2 nM

Question: Which results are given for `C[C@H]1CN(C2CCCCC2)CC[C@@]1(C)c1cccc(O)c1`?
Answer: Ki [1]: 315 nM; Ki [2]: > 7300 nM; Ki (Mu-type opioid receptor [3]): 1280 nM

Question: What does the source list for `C[C@H]1CN(C/C=C\c2ccccc2)CC[C@@]1(C)c1cccc(O)c1`?
Answer: Ki [1]: 298 nM; Ki [2]: 931 nM; Ki (Mu-type opioid receptor [3]): 11.4 nM
